Compound activity (PubChem)
In the library only some 6.4% were active in any assay of this set; here they are far more common.
Ecoli tolC – growth inhibitors of E. coli tolC mutant, primary screen, strain BW25113 ΔtolC::kan, 384-well; OD615; growth inhibition, % at 10 µM (by protocol); 65,000 compounds, 2.2% hits;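 active means growth inhibition at or above a cutoff equal to the mean over every tested compound plus 3 SD, cut at about 60% in these data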;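 further: growth measured after 20 h incubation at 37 °C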
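Test system – E. coli BW25113 ΔtolC::kan, tolC deletion mutant strain · Detection – OD at 615 nm · Buffer or medium – LB with kanamycin 50 µg/mL · Times – 20 h compound exposure of bacteria at 37 °C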
Jurkat viability – cytotoxicity toward Jurkat T cells, primary screen, cytotoxicity control, cell-based, Jurkat E6.1, 60K MLSMR library. Jurkat E6.1 viability, ATP luminescence, 48 h. inhibition, % at 4 µM. 56,000 compounds, 1.2% hits;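 active means inhibition above the mean inhibition of all tested compounds plus 3 SD, cut at about 28% in these data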
Fibroblast inh – antiproliferative effect on LL 47 fibroblasts – human, LL 47 cells, CellTiter-Glo luminescence, primary screen; LL 47 human lung fibroblast viability, ATP luminescence; stronger effect = lower value; viability, % at 10 µM; 85,000 compounds, 1.1% hits;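 active means viability at or below 50% in the single dose screen; inactive means viability above 50%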;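 further: compound exposure lasted 72 h before the ATP readout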
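Test system: LL 47 human lung fibroblasts / Quantity: 1,150 cells in each well / Medium: IMEM growth medium with 15% fetal bovine serum / Incubation: 72 h compound exposure at 37 °C after overnight plating / Detection: CellTiter-Glo luminescence measuring cellular ATP / Read-out: % viability versus median cells-only luminescence / Benchmarks: cell-only wells, no compound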
H69AR growth 86K – proliferation blockers of H69AR lung cancer cells, primary screen, cell-based, human, 86K library | H69AR lung tumor viability, ATP luminescence, 72 h; stronger effect = lower value | viability, % at 10 µM | 85,000 compounds, 6% hits | AID 598, 2007;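 active means viability at or below 40%; inactive means viability above 40%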;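 further: multidrug resistant small cell line overexpressing MRP-1 efflux transporter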
HUVEC inhibit – inhibitors of HUVEC proliferation, primary screen, cell-based, 384-well; CellTiter-Glo luminescence, 72 h; stronger effect = lower value; viability, % at 10 µM (by protocol); 86,000 compounds, 1.1% hits; AID 648, 2007;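 active means viability at or below 30%; inactive means viability above 30%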
E coli WT exp – growth inhibitors of wild-type E. coli, primary screen, strain BW25113, expanded library, OD600; AID 710, 2007; OD600 absorbance; growth inhibition, % at 100 µM; 98,000 compounds, 0.15% hits;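 active means growth inhibition above about 50% at one test dose, limit read from the data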;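 further: growth measured after 20 h incubation at 37 °C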
Numbers stand for hits; n = inactive; x = not tested or not shown.

SMILES	Ecoli tolC	Jurkat viability	Fibroblast inh	H69AR growth 86K	HUVEC inhibit	E coli WT exp
COc1ccc(S(=O)(=O)Nc2ccc(S(=O)(=O)Nc3nc(C)cc(C)n3)cc2)cc1OC	n	n	n	n	n	n
CCc1nc(N2CCCCC2C)c2oc3ccccc3c2n1 (configuration not stated)	100.0	n	n	22.3	n	n
CCCCOn1c(C)c(C(=O)OCC)c2c3no[n+]([O-])c3ccc21	n	n	n	n	n	n
Cn1cc(C(=O)NC2CCCCCCC2)c(=O)c2cc(S(=O)(=O)N3CCCC3)ccc21	n	n	49.4	32.3	n	n
O=C(Nc1ccccc1O)c1ccccc1O	n	n	n	n	n	63.0
COc1ccc(C(=O)Nc2ccc(Cl)cc2C(=O)NCc2ccco2)cc1	x	x	n	29	n	x
CCOC(=O)C1=C(C)NC(C)=C(C(=O)OCC)C1C(=O)OCC(=O)N1CCc2ccccc2C1	n	n	n	n	n	n
Cc1ccc(C(=O)NCCSc2ccc(Cl)cc2)cc1S(=O)(=O)Nc1ccccc1	x	x	x	x	x	n
O=C1CC(Sc2nnc(-c3ccccc3O)o2)C(=O)N1c1ccccc1 (configuration not stated)	n	n	2.4	1.7	n	n
Cc1ccc(-c2nnn(CC(=O)Nc3cccc4cccnc34)n2)o1	n	n	n	x	n	n
c1ccc(-n2ncc3c2ncn2nc(CSc4nc5ccccc5s4)nc32)cc1	n	n	n	29	n	x
CNC(=O)CN(C)S(=O)(=O)c1ccc(F)cc1	x	x	n	n	n	n
Cc1cc(Cl)ccc1NC(=O)CSc1nnc(Cc2cccs2)n1Cc1ccco1	75	n	n	n	n	n
COc1ccc(-n2nnnc2SCC(=O)Nc2cccc(C)n2)cc1OC	n	n	n	n	n	n
CCOC(=O)C1=C(C)NC2=C(C(=O)CCC2)C1c1cccs1 (configuration not stated)	n	n	n	n	n	n
CC(=O)Oc1ccc2c(C)cc(=O)[nH]c2c1	n	x	n	n	n	n
O=C(CSc1nnnn1-c1ccc2c(c1)OCO2)NCc1ccccc1	n	58	n	19	n	n
O=C(c1ccco1)c1cn[nH]c1-c1ccc(Cl)cc1O	n	x	n	n	n	n
CC1Cc2ccccc2N1S(=O)(=O)c1cccs1 (configuration not stated)	n	n	n	n	n	n
CCOc1ccccc1N1CCN(C(=O)Nc2ccc(F)c(Cl)c2)CC1	96	n	n	n	n	n
COCc1[nH]nc2c1C(c1ccc(OC)c(OC)c1)C(C#N)=C(N)O2 (configuration not stated)	n	n	n	n	n	n
COCCNC(=O)CSc1nc2cc(OC)c(OC)cc2c(=O)n1Cc1ccco1	n	x	n	n	n	n
CCN(CC)c1ccc2c(C)c(-c3ccc(N)cc3)c(=O)oc2c1	n	x	n	n	n	n
C=C(C)C1Cc2c(C)nn(-c3nc(C)cc(C)n3)c2C1 (configuration not stated)	n	x	n	3.2	n	n
Oc1ccc(F)cc1-c1cc(-c2ccc3c(c2)OCCO3)n[nH]1	x	x	n	37	n	n
SMILES	Ecoli tolC	Jurkat viability	Fibroblast inh	H69AR growth 86K	HUVEC inhibit	E coli WT exp
CCN(CC)C(=O)Sc1cccc2cccnc12	n	n	n	n	n	n
CCC(C)NC(=O)CSC1=Nc2ccccc2C2=NC(CC(=O)NCc3ccccc3)C(=O)N12 (configuration not stated)	n	n	n	n	n	n
COCCN(C(=O)CNC(=O)c1ccco1)C(C(=O)NC1CCCCC1)c1cccs1 (configuration not stated)	x	x	n	n	n	x
COCCCN(C(C)=O)c1nc(-c2ccc(OC)cc2)cs1	n	57.0	n	15.3	n	n
Cc1ccc(C2c3sc(=O)[nH]c3SC3C(=O)NC(=O)C32)cc1 (configuration not stated)	n	n	n	n	n	n
C/C(=N\O)c1ccc2c3ccccc3n(C)c2c1	n	n	n	n	24.4	n
CN(C)CCNc1oc(COc2ccc(-c3ccccc3)cc2)nc1C#N	n	n	45	15	n	n
CCOc1ccc(CCNC(=O)CCN2C(=O)COc3ccccc32)cc1OCC	n	n	n	n	n	n
